The source of these data is ChEMBL document CHEMBL3232862, “Optimization of chemical functionalities of indole-2-carboxamides to improve allosteric parameters for the cannabinoid receptor 1 (CB1)” (J Med Chem, 2014).

Active and inactive are the calls of the source. The rule behind the calls is not given here.

Assay [1] has as its target Cannabinoid receptor 1 (Homo sapiens) (UniProt P21554). Kind of assay: Displacement of [3H]CP55940 from cannabinoid CB1 receptor (unknown origin) expressed in HEK293 cells after 60 mins by liquid scintillation counting. The assay is classed as cell-based. Put shortly:
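Membranes from HEK293 cells transiently transfected with CB1 (calcium phosphate), harvested 24 h post-transfection. […] At least nine test concentrations, 100 pM–100 μM. Nonspecific binding defined with 1 μM unlabeled CP55,940. Bound ligand kept below 10%. Filtration on GF/C. Duplicates, ≥3 independent experiments. KB and α obtained by nonlinear regression using the allosteric ternary complex model.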

For assay [2] the target is unchanged. As to the kind of experiment: Positive allosteric modulation of cannabinoid CB1 receptor (unknown origin) expressed in HEK293 cells assessed as induction of ERK1/2 phosphorylation by Western blot analysis in absence of siRNA targeting beta-arrestin 1. In kind it is cell-based. Put shortly: (§1)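 HEK293 cells were lipofectamine-transfected with CB1, with or without β-arrestin 1 siRNA (2.6 μg) or a nonsilencing control. After 24 h they were serum-starved for 18 h, with optional PTX at 5 ng/mL for 16 h at 37 °C. Cells were exposed 5 min to modulator (0–10 μM) plus 0.2 μM CP55,940 and lysed. 12 μg protein was run on 10% SDS-PAGE and immunoblotted for phospho-p44/42 and total p44/42.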
For orientation: Immunoblotting shows a protein as a band on a membrane.

Assay [3] shares this target. Kind of assay: Allosteric modulation of cannabinoid CB1 receptor (unknown origin) expressed in HEK293 cells assessed as inhibition of CP55940-induced [35S]GTPgammaS binding after 60 mins by liquid scintillation counting. In kind it is functional, cell-based. Put shortly:
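Membranes from HEK293 cells transiently expressing CB1 (calcium phosphate transfection, harvested 24 h) were used at 7.5 μg per assay. They were incubated 60 min at 30 °C in Tris pH 7.4, MgCl2, EGTA and NaCl with 0.1 nM [35S]GTPγS, 10 μM GDP, 0.1% BSA and CP55,940 (100 pM–100 μM), with or without modulator. Nonspecific binding was taken with 10 μM GTPγS. Read-out was filtration and scintillation counting, duplicates, ≥3 experiments.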
For orientation: GTPγS resists hydrolysis and so accumulates on activated G proteins.

For assay [4] the target is unchanged. Kind of assay: Positive allosteric modulation of cannabinoid CB1 receptor (unknown origin) expressed in HEK293 cells assessed as effect on ERK1/2 phosphorylation at 5 uM by Western blot analysis in absence of siRNA targeting beta-arrestin 1. In kind it is cell-based. The method, boiled down: as §1
The target is the same in assay [5]. Kind of assay: Positive allosteric modulation of cannabinoid CB1 receptor (unknown origin) expressed in HEK293 cells assessed as induction of ERK1/2 phosphorylation at 0.05 to 10 uM in presence of CP55940 for 5 mins and pre-treated with PTX for 16 hrs by Western blot analysis. The assay is classed as cell-based. The method, boiled down: as §1
For assay [6] the target is unchanged. Kind of assay: Positive allosteric modulation of cannabinoid CB1 receptor (unknown origin) expressed in HEK293 cells assessed as induction of ERK1/2 phosphorylation by Western blot analysis in presence of siRNA targeting beta-arrestin 1. The assay is classed as cell-based. The method, boiled down:
as §1

Cannabinoid receptor 1 (Homo sapiens), sequence (P21554 whole entry): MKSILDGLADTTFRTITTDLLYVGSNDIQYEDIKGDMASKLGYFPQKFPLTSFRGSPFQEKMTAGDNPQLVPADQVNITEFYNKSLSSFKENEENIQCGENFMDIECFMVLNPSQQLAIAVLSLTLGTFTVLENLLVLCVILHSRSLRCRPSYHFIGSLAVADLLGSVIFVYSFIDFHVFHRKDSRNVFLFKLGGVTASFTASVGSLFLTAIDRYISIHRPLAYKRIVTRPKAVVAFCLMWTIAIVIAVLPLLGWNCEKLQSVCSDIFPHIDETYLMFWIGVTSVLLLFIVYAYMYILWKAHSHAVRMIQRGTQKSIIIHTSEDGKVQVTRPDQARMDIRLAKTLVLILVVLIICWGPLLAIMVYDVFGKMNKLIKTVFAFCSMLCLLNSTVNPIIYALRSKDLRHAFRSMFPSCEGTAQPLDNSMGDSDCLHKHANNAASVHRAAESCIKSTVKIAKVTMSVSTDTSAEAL

For `CCc1c(C(=O)NCCc2ccc(N(C)C)cc2)[nH]c2cc(Cl)ccc12`, the Kb in assay [1] was found to be 3670 nM.

On to `CCc1c(C(=O)NCCc2ccc(N(C)C)cc2)[nH]c2cc(F)ccc12`, for which the Kb in assay [1] was 1580 nM.

Consider `CCCCCCc1c(C(=O)NCCc2ccc(N(C)C)cc2)[nH]c2ccc(Cl)cc12`, for which the inhibition entry in assay [2] and in assay [3] was “Dose-dependent effect” throughout. Moreover, in assay [1], the Kb was found to be 89.1 nM. Also, the result in assay [4] and in assay [5] was Active. In assay [6], the inhibition result is “inactive”.

For `CCCCc1c(C(=O)NCCc2ccc(N(C)C)cc2)[nH]c2ccc(Cl)cc12`, the Kb in assay [1] amounted to 209 nM.

`CCCc1c(C(=O)NCCc2ccc(N3CCCCC3)cc2)[nH]c2ccc(Cl)cc12` had a Kb in assay [1] of 1750 nM.

Consider `CCCc1c(C(=O)NCCc2ccc(N(C)C)cc2)[nH]c2ccc(Cl)cc12`, for which the inhibition result in assay [2] and in assay [3] was “Dose-dependent effect” throughout. This compound registered a Kb in assay [1] of 259 nM. Also, in assay [4], the result was Active. In assay [6], the inhibition entry was “inactive”.
